The source of these data is ChEMBL document CHEMBL1142473, “Antitumor studies. Part 5: Synthesis, antitumor activity, and molecular docking study of 5-(monosubstituted amino)-2-deoxo-2-phenyl-5-deazaflavins” (Bioorg Med Chem, 2008).

Structures are written as SMILES. ≈ marks a conversion by molar mass, not a printed value. Bounds are passed on as bounds.

For assay [1], the system named is KB. The experiment in a line: Growth inhibition of human KB cells by MTT method. In kind it is functional, cell-based. The essentials: (§1)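 IC50 taken from the dose-response curve; AraC run alongside as positive control.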
For orientation: Formazan colour is commonly taken as a measure of viable cells.

Assay [2] deals with CCRF-HSB-2. The experiment in a line: Growth inhibition of human CCRF-HSB-2 cells by MTT method. In kind it is functional, cell-based. An outline of the steps:
as §1

A word on the IC50: it is the concentration at which inhibition is half-maximal. A low value points to higher potency. As for `Cn1c2nc(-c3ccccc3)nc(=O)c-2c(NCc2ccccc2)c2ccccc21`, the figures for the IC50 in assay [1] and in assay [2] were 66.9 µg/mL (≈ 170 µM) and greater than 100 µg/mL, respectively.
As to `CCn1c2nc(-c3ccccc3)nc(=O)c-2c(NCCc2ccccc2)c2ccccc21`, the IC50 was determined as 53.4 µg/mL (≈ 127 µM) in assay [1] and 63.3 µg/mL (≈ 151 µM) in assay [2].
Consider `CCCCNc1c2c(=O)nc(-c3ccccc3)nc-2n(C)c2ccccc12`, for which the IC50 stood at 6.6 µg/mL (≈ 18.4 µM) in assay [1] and 4.7 µg/mL (≈ 13.1 µM) in assay [2].
In the case of `CCn1c2nc(-c3ccccc3)nc(=O)c-2c(NCc2ccccc2)c2ccccc21`, the results for the IC50 in assay [1] and in assay [2] were 4.7 µg/mL (≈ 11.6 µM) and 6.1 µg/mL (≈ 15 µM), respectively.
As for `CCCCCCCCNc1c2c(=O)nc(-c3ccccc3)nc-2n(CC)c2ccc(C)cc12`, the concentration for half-maximal inhibition (IC50) in assay [1] turned out to be 2 µg/mL (≈ 4.52 µM); in assay [2] it was 5.7 µg/mL (≈ 12.9 µM).
As to `Cc1ccc(Nc2c3c(=O)nc(-c4ccccc4)nc-3n(C)c3ccccc23)cc1C`, the results for the IC50 in assay [1] and in assay [2] were 1.6 µg/mL (≈ 3.94 µM) and 0.75 µg/mL (≈ 1.85 µM), respectively.
For `CCCCCCCCNc1c2c(=O)nc(-c3ccccc3)nc-2n(CC)c2ccccc12`, in that order: 12 µg/mL (≈ 28 µM) and 20.4 µg/mL (≈ 47.6 µM).
For `CCCCCCCCNc1c2c(=O)nc(-c3ccccc3)nc-2n(C)c2ccc(C)cc12`, in that order: 4.7 µg/mL (≈ 11 µM) and 8.6 µg/mL (≈ 20.1 µM).
Turning to `Cn1c2nc(-c3ccccc3)nc(=O)c-2c(NCCc2ccccc2)c2ccccc21`, the IC50 in assay [1] was determined as 22 µg/mL (≈ 54.1 µM); in assay [2] it was 17.7 µg/mL (≈ 43.5 µM).
On to `CCn1c2nc(-c3ccccc3)nc(=O)c-2c(NCc2ccccc2)c2cc(C)ccc21`, for which the IC50 is 17.2 µg/mL (≈ 40.9 µM) in assay [1] and 6.9 µg/mL (≈ 16.4 µM) in assay [2].
`Nc1ccn([C@@H]2O[C@H](CO)[C@@H](O)[C@@H]2O)c(=O)n1` [CYTARABINE]: the IC50 amounted to 0.42 µg/mL (≈ 1.73 µM) in assay [1] and 0.017 µg/mL (≈ 0.0699 µM) in assay [2].
With `Cc1ccc(Nc2c3c(=O)nc(-c4ccccc4)nc-3n(C)c3ccccc23)cc1`, the IC50 in assay [1] was 1.8 µg/mL (≈ 4.59 µM); in assay [2], 1.1 µg/mL (≈ 2.8 µM).
As for `CCCCCCCCNc1c2c(=O)nc(-c3ccccc3)nc-2n(C)c2ccccc12`, the values for the half-maximal inhibitory concentration (IC50) in assay [1] and in assay [2] were 32.9 µg/mL (≈ 79.4 µM) and greater than 100 µg/mL, respectively.
For `COC(=O)c1ccccc1Nc1c2c(=O)nc(-c3ccccc3)nc-2n(C)c2ccccc12`, the IC50 in assay [1] and in assay [2] was greater than 100 µg/mL each time.
As for `CCCCNc1c2c(=O)nc(-c3ccccc3)nc-2n(CC)c2ccc(C)cc12`, the IC50 in assay [1] is 8.6 µg/mL (≈ 22.3 µM); in assay [2], 8.9 µg/mL (≈ 23 µM).
On to `CCCCNc1c2c(=O)nc(-c3ccccc3)nc-2n(C)c2ccc(C)cc12`, for which the IC50 was found to be 2.7 µg/mL (≈ 7.25 µM) in assay [1] and 2.1 µg/mL (≈ 5.64 µM) in assay [2].
As to `CCCNc1c2c(=O)nc(-c3ccccc3)nc-2n(C)c2ccccc12`, the IC50 in assay [1] was 18 µg/mL (≈ 52.3 µM); in assay [2], greater than 100 µg/mL.
With `CCCCNc1c2c(=O)nc(-c3ccccc3)nc-2n(CC)c2ccccc12`, the IC50 in assay [1] turned out to be 7.6 µg/mL (≈ 20.4 µM); in assay [2], 8.3 µg/mL (≈ 22.3 µM).
